Most compounds without a hit are left out; they make up all but 1.3% or so of the library.
EphB4 antag = EphB4-ephrin-B2 interaction antagonists, primary screen, biochemical, TNYL-RAW peptide probe, fluorescence polarization; Ephrin type-B receptor 4 (Homo sapiens), P54760; EphB4 LBD / TNYL-RAW-Alexa532 peptide; inhibition, % at 7 µM; actives 0.15% (n = 97,000); AID 720, 2007;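 active means inhibition above the screen-wide mean inhibition plus 3 SD, cut at about 15% in these data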;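 further: 0% = DMSO wells and 100% = excess unlabeled TNYL-RAW peptide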
CD11b adhes enh = enhancers of CD11b/CD18 adhesion to fibrinogen, primary screen, K562 cells, luminescence | ATPlite luminescence | actives 0.07% (n = 93,000) | activation, % at 10 µM;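 active means 10 µM primary screen giving 50% or more activity, confirmed by 40% or more on retest at that dose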
Smad3 inh = Smad3/FoxH1 peptide binding inhibitors, primary screen, biochemical, TR-FRET; actives 0.29% (n = 88,000); Mothers against decapentaplegic homolog 3 (Homo sapiens), P84022; inhibition, % at 25 µM; TR-FRET Smad3/Dy647-FoxH1 peptide binding, europium anti-His;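 active means compounds that reduce the energy-transfer binding signal between the protein and its labelled peptide by more than half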;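 further: 0% = Smad3 plus labelled peptide maximal FRET and 100% = peptide-only background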
Target sequence (P84022 whole entry, looked up): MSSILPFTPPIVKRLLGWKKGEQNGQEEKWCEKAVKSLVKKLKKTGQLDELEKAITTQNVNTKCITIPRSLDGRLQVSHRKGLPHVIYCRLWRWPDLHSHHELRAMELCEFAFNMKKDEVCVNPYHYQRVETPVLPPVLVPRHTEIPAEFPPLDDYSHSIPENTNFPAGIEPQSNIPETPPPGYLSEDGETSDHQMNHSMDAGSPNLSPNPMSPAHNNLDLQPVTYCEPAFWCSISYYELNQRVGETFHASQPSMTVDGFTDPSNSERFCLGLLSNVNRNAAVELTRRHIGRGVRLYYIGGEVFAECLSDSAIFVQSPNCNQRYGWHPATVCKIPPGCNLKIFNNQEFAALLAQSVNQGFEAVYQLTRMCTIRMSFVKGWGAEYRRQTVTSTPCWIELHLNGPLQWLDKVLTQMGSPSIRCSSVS
Phagocyt inh = inhibitors of macrophage phagocytosis, primary screen, imaging, J774A.1 cells, IgG beads; actives 0.07% (n = 110,000); AID 1029, 2008; J774A.1 macrophage IgG-bead phagocytosis; inhibition, % at 5 µM;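 active means inhibition above the mean of the plate negative controls plus 5 SD, cut at about 13% in these data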;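 further: phagocytic index as fraction of beads internalized from green versus red external bead signal; plate controls were DMSO negative control for no effect and cytochalasin-D positive control for full effect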
CD11b adhes inh = inhibitors of CD11b/CD18 adhesion to fibrinogen, primary screen, K562 cells, luminescence; actives 0.54% (n = 93,000); AID 1497, 2009; ATPlite luminescence; Mn2+ added to activate the integrin; inhibition, % at 10 µM; Integrin beta-2 (Homo sapiens) + Integrin alpha-M (Homo sapiens), P05107+P11215;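 active means primary inhibition of 50% or more at 10 µM, then 40% or more on retest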
Rev-RRE block = HIV-1 Rev-RRE binding inhibitors, primary screen, biochemical, FRET, protein-RNA interaction; AID 704, 2007; Rev peptide-RRE RNA binding; inhibition, % at 8 µM; actives 0.79% (n = 97,000); P05866;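 active means inhibition above the screen-wide mean plus 3 SD, cut at about 35% in these data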;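 further: 0% = median DMSO wells and 100% = median Neomycin B control wells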
Target sequence (P05866 whole entry, looked up): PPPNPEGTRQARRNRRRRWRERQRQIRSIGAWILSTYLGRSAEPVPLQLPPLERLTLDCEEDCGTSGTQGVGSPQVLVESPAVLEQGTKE
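assay system = Cy5-tagged RRE RNA duplex with fluorescein-tagged Rev peptide | incubation = 5 + 15 min at 25 °C | also added = labelled Rev peptide | measure = % inhibition of FRET ratio versus controls | benchmarks = DMSO wells as 0% and neomycin B wells as 100% inhibition | measured by = FRET fluorescence readout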
Active calls of the source: *; nt = not tested or not shown; [ ] = dose if it differs, or a comment.

SMILES	EphB4 antag	CD11b adhes enh	Smad3 inh	Phagocyt inh	CD11b adhes inh	Rev-RRE block
O=C(O)NCC1CCCCC1 (tested in a mixture with another compound)	nt	nt	4	nt	nt	nt
NCC(=O)N[C@H](CO)C(=O)O	nt	nt	-2	nt	nt	nt
CC(=O)c1c(N2CCCCC2)nc(=S)n(Cc2ccccc2)c1C	-2	2	nt	nt	52*	5
Cc1ccnc(N2C(=O)c3cccc4c([N+](=O)[O-])ccc(c34)C2=O)c1	2	-5	nt	0	25	45*
CCOC(=O)C1=C(O)/C(=C/c2ccc(-c3ccccc3C(=O)O)o2)SC1=Nc1ccc(OC)cc1	2	1	nt	0	-9	89*[fluorescence artefact?]
COc1ccc2cc(/C=C/C(=O)c3ccco3)c(Cl)nc2c1	-7	-2	10	0	2	15
Cc1ccc(Nc2nnc(SCC(=O)Nc3cccnc3Cl)s2)cc1C	nt	nt	nt	-3	nt	nt
CCN1c2ccccc2NC2N=C(OC)C(c3ccccc3)C21 (centres undefined)	1	-1	4	2	4	-3
N[C@H](C(=O)O)[C@H](N)C(=O)O	nt	nt	10	nt	nt	nt
CC1=CC(C)(C)Nc2ccc(C)cc21	1	14	73*	0	6	1
Cc1ccc2c(c1)c1c3n2CCCN(Cc2ccccc2)C3CCC1 (centres undefined)	8	2	6	38*[artifact]	-1	3
Cc1sc2nc(CSc3nnc(Cc4cccs4)n3C3CCCCC3)[nH]c(=O)c2c1C	-4	2	1	-1	3	56*
C=CCn1c(=O)c(C(=O)Nc2nnc(C)s2)c(O)c2ccccc21	nt	nt	36	nt	nt	nt
Cc1nc2ccccc2n1C(=O)c1ccccc1[N+](=O)[O-]	nt	0	nt	-2	8	nt
COc1ccc(CCn2c(N)c(C(=O)NCc3ccco3)c3nc4ccccc4nc32)cc1	nt	nt	nt	-1	nt	nt
Cc1cccc2cc3c(N)c(C(=O)N4CCOCC4)sc3nc12	-3	nt	7	nt	nt	50*
CC(C)c1ccc(NC(=O)CSc2ncccc2C(=O)Oc2cccc([N+](=O)[O-])c2)cc1	nt	nt	nt	-3	nt	nt
N#C/C(=N\Nc1ccc(Cl)cc1)C(=O)c1ccccc1	2	-8	nt	-1	94*	0
Nc1ncnc2c1ncn2[C@H]1O[C@@H](C(=O)O)[C@H](O)[C@H]1O	nt	nt	0	nt	nt	nt
C=CCn1c(=O)/c(=C/c2ccc(O)cc2)s/c1=C(/C#N)c1nnc2n1CCCCC2	-5	10	-2	0	0	73*
CC(C)CNC(=O)COc1cccc(C(=O)NCc2ccccc2)c1	nt	nt	nt	-11	nt	nt
O=C(O)[C@@H](O)[C@@H](O)[C@H](O)C(=O)CO	nt	nt	2	nt	nt	nt
Clc1ccc(CSc2nc3ccncc3[nH]2)cc1	3	-18	-1	nt	88*	5
N#Cc1cc2c(nc1SCc1ccccc1)CCC2	0	nt	52*[fluorescence artefact?]	nt	nt	-1
Cc1ccc2nc3sc(C(=O)N4CCCc5ccccc54)c(N)c3cc2c1	0	2	nt	0	18	49*
SMILES	EphB4 antag	CD11b adhes enh	Smad3 inh	Phagocyt inh	CD11b adhes inh	Rev-RRE block
Cc1cccc(-c2nc(CSCC(=O)N3CCN(Cc4ccc5c(c4)OCO5)CC3)c(C)o2)c1	nt	-5	-8	-1	81*	nt
CCCCNC(=O)c1nc2ncc(Br)cn2n1	0	-2	-26	193*	3	2
CCOC(=O)C(C)(C)Sc1nc2c(cnn2-c2ccc(Cl)cc2)c(=O)[nH]1	1	-1	8	163*[fluoresces]	-9	7
O=C(Nc1ccc(Cc2ccncc2)cc1)C1CCC(N2C(=O)C3C4C=CC(C4)C3C2=O)CC1 (centres undefined)	3	-4	nt	0	22	6
O=c1c2ccc(Cl)cc2nc(-c2cccc(C(F)(F)F)c2)n1O	-4	-8	nt	-4	69*	3
COc1ccc(Nc2nnc(SCc3cc(=O)n4ccsc4n3)s2)cc1	-5	nt	33	nt	nt	42*
Cc1[nH]c2ccccc2c1/C=N/Nc1ccc([N+](=O)[O-])cc1	nt	35	nt	-8	25	nt
Cc1cc(N2C(=O)C(O)=C(C(=O)c3ccco3)C2c2ccc(O)cc2)no1 (centres undefined)	-2	0	-8	nt	-1	6
O=S(=O)(O)c1cc(O)c2c(O)c(N=Nc3cccc4ccccc34)c(S(=O)(=O)O)cc2c1	nt	nt	3	nt	nt	nt
Cc1cc(NC(c2ccc(Cl)cc2)c2ccc3cccnc3c2O)no1 (centres undefined)	16*	1	-17	0	0	8
Cc1ccc2[nH]c3c(NCc4ccco4)ncnc3c2c1	6	-7	-5	0	76*	15
C=CCOC(=O)C(C#N)c1nc2ccccc2nc1N1CCN(Cc2ccc3c(c2)OCO3)CC1 (centres undefined)	nt	62	0	1	-8	nt
O=C(O)C1Nc2c(O)cccc2C2C=CCC12 (centres undefined)	nt	73	40	-10	-11	nt
Cn1cnnc1SCC(=O)Nc1ccccc1	10	nt	1	nt	nt	12
CC[C@H]1CC[C@H]2[C@H]3CC=C4C[C@H](OC(C)=O)[C@@H](N)C[C@@]4(C)[C@@H]3CC[C@]12C	nt	nt	-4	nt	nt	nt
CN(C)C[C@H]1CCC2=C(C1=O)C(c1ccc(Cl)c(Cl)c1)C1=C(CC[C@H](CN(C)C)C1=O)O2	nt	nt	6	nt	nt	nt
Cc1ccnc(SCCn2c(N3CCOCC3)nc3c2c(=O)n(C)c(=O)n3C)n1	1	nt	0	nt	nt	8
CCOC(=O)CN1C=C(c2ccc3ccccc3n2)C(C[N+](=O)[O-])c2ccccc21 (centres undefined)	-3	-6	12	-1	-46	94*[fluorescence artefact?]
CC1(c2ccccc2)CC(C)(C)N2C(=O)/C(=C3\SC(=S)NC3=O)c3cccc1c32 (centres undefined)	nt	-5	nt	nt	100*	nt
COc1ccc(C2C=C(c3ccccc3)Nc3nc(NC(C)=O)nn32)cc1 (centres undefined)	-5	3	3	1	21	42*
N=C(N)c1ccc(/C=C/c2ccc(C(=N)N)cc2)cc1	nt	nt	-2	nt	nt	nt
Cc1ccc(S(=O)(=O)N(Cc2ccc(Cl)cc2)c2ccccc2C(=O)NCc2ccco2)cc1	nt	8	nt	-4	20	nt
CC(=O)N1CC=C2C(C#N)=C(N)C(C#N)(C#N)C(CCc3ccccc3)C2C1 (centres undefined)	nt	11	8	-2	7	nt
O=C(Nc1cc(C(F)(F)F)ccc1N1CCOCC1)c1ccccc1	2	-1	nt	-1	19	20
COc1ccc(CNC(=O)C(C#N)c2nc3ccccc3nc2N2CCCC2)cc1 (centres undefined)	11	-1	42	-2	6	36*

Bioassay records from PubChem.
